Results from ChEMBL document CHEMBL4145656, “Additional Insights into Hypericum perforatum Content: Isolation, Total Synthesis, and Absolute Configuration of Hyperbiphenyls A and B from Immunomodulatory Root Extracts” (J Nat Prod, 2018).
The source made the active and inactive calls. No cut-off for these calls is given here.

Assays:
HUVEC [1] = test: Immunomodulatory activity in HUVEC assessed as inhibition of IFNgamma-induced HLA-E expression at 10 uM pretreated for 1 hr followed by IFNgamma stimulation and measured after 48 hrs by immunostaining based flow cytometry relative to control; assay type: functional
Outline: (§1)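 Endothelial cells were stimulated with IFNγ to upregulate MHC class II and HLA-E in the presence of test agent at 10 μM. Surface expression was measured by flow cytometry.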

HUVEC [2] = test: Immunomodulatory activity in HUVEC assessed as inhibition of IFNgamma-induced MICA expression at 10 uM pretreated for 1 hr followed by IFNgamma stimulation and measured after 48 hrs by immunostaining based flow cytometry relative to control; assay type: functional
HUVEC [3] = test: Immunomodulatory activity in HUVEC assessed as inhibition of IFNgamma-induced HLA-DR expression at 10 uM pretreated for 1 hr followed by IFNgamma stimulation and measured after 48 hrs by immunostaining based flow cytometry relative to control; assay type: functional; outline: as §1
HUVEC [4] = test: Immunomodulatory activity in HUVEC assessed as inhibition of IFNgamma-induced MHC-1 expression at 10 uM pretreated for 1 hr followed by IFNgamma stimulation and measured after 48 hrs by immunostaining based flow cytometry relative to control; assay type: functional
Outline: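 Cultured vascular endothelial cells were stimulated with IFNγ to upregulate MHC molecules (MHC class I, class II, HLA-E) in the presence of the test compound at 10 μM. Surface expression of MHC was then quantified by flow cytometry.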

HUVEC [5] = test: Effect on HLA-DR expression in HUVEC at 10 uM measured after 1 hr by immunostaining based flow cytometry; assay type: ADME, cell-based; settings: human
HUVEC [6] = test: Immunomodulatory activity in HUVEC assessed as inhibition of TNFalpha-induced MICA expression at 5 to 50 uM measured by ELISA relative to control; assay type: functional, Homo sapiens
Outline: (§2)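 Cell-based ELISA on cultured vascular endothelial cells quantifying surface molecules. Cells were stimulated with TNF to induce VCAM-1 and MICA, or with IFNγ to induce MHC class I. Test agents were present at 5, 25 and 50 μM.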

HUVEC [7] = test: Reduction in basal MICA expression in HUVEC at 10 uM measured after 1 hr by immunostaining based flow cytometry; assay type: ADME, cell-based; set-up: scale not given: the % may be the effect or the level left; settings: human
HUVEC [8] = test: Effect on HLA-E expression in HUVEC at 10 uM measured after 1 hr by immunostaining based flow cytometry; assay type: ADME, cell-based; settings: human
HUVEC [9] = test: Effect on MHC-1 expression in HUVEC at 10 uM measured after 1 hr by immunostaining based flow cytometry; assay type: ADME, cell-based; settings: human
HUVEC [10] = test: Immunomodulatory activity in HUVEC assessed as inhibition of TNFalpha-induced VCAM1 expression at 5 to 50 uM measured by ELISA relative to control; assay type: functional, Homo sapiens; outline: as §2
HUVEC [11] = test: Immunomodulatory activity in HUVEC assessed as inhibition of IFNgamma-induced MHC1 expression at 5 to 50 uM measured by ELISA relative to control; assay type: functional, Homo sapiens; outline: as §2

| Structure (SMILES) | Activity (HUVEC [1]; Homo sapiens) | Activity (HUVEC [2]; Homo sapiens) | Activity (HUVEC [3]; Homo sapiens) | Activity (HUVEC [4]; Homo sapiens) | other results |
| --- | --- | --- | --- | --- | --- |
| COc1cc(C2Oc3c(OC)cc4c(=O)c5ccccc5oc4c3OC2CO)ccc1O (configuration not stated) | inactive | inactive | inactive | inactive | – |
| O.O=P(O)(O)C(O)(Cn1ccnc1)P(=O)(O)O [ZOLEDRONIC ACID] | – | – | – | – | Activity (HUVEC [4]): 67% |
| COc1cc2oc3cc(O)cc(O)c3c(=O)c2c2c1OC(C)(C)C=C2 | inactive | inactive | inactive | inactive | – |
| COc1cc(-c2ccccc2)cc2c1C[C@@H](C(C)(C)O)O2 | inactive | inactive | inactive | inactive | – |
| COc1cc(-c2ccccc2)cc2c1C[C@H](O)C(C)(C)O2 | inactive | inactive | inactive | inactive | – |
| COc1c(O)ccc2c(=O)c3c(O)cc4c(c3oc12)C(C)(C)C(C)O4 (configuration not stated) | – | – | – | – | Activity (HUVEC [5]): Non-Toxic; Activity (HUVEC [1]): 40%; inhibition (INH) (HUVEC [6]): <10%; Activity (HUVEC [7]): 25%; Activity (HUVEC [2]): 24%; Activity (HUVEC [3]): 25%; Activity (HUVEC [8]): Non-Toxic; Activity (HUVEC [9]): Non-Toxic; inhibition (INH) (HUVEC [10]): >50%; inhibition (INH) (HUVEC [11]): 10 - 25% |
